As a reminder, the IC50 is the concentration that inhibits the measured activity by half. As a reminder, the half-life is the time in which the quantity being followed falls by half. A high value points to slow loss. One may read the bioavailability as the share of a dose that reaches the circulation, judged against a reference dose that is usually intravenous. Low readings indicate poor availability, high ones good availability.

In one data set the target is Collagenase 3 (Homo sapiens, UniProt P45452). The data set is described as follows: Inhibitory concentration against matrix metalloprotease 13.
For data set [1], the target named is T1, A disintegrin and metalloproteinase with thrombospondin motifs 4 (Homo sapiens, UniProt O75173).
T1 sequence (O75173 whole entry): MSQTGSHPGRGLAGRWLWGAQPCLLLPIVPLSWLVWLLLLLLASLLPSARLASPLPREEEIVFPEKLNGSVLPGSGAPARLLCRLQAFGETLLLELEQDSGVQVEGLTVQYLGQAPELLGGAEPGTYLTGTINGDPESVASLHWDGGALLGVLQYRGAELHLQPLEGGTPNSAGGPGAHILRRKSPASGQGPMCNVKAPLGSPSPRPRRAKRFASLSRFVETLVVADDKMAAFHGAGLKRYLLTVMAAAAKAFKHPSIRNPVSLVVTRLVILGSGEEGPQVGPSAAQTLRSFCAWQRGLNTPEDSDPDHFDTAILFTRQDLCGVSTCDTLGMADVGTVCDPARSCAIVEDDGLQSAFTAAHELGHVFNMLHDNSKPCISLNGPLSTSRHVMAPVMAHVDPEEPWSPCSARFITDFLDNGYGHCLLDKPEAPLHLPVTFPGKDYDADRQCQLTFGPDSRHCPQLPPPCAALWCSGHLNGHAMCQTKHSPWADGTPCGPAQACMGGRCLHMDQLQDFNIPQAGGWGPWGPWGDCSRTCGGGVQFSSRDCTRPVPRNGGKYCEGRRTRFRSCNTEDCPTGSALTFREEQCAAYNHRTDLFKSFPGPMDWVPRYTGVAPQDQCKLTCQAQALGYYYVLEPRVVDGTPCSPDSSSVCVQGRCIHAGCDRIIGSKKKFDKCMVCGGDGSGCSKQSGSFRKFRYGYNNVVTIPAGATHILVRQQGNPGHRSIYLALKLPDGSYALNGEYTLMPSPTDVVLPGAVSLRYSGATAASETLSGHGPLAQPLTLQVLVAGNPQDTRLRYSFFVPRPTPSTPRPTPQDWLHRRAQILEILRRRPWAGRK
Briefly: Inhibitory concentration against aggrecanase. Summed up: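 Cell-based assay in porcine chondrocytes. Aggrecan GAG chains labelled by culture with ³⁵S sulfate, then unincorporated label washed out. Aggrecan degradation stimulated with IL-1a (5ng/mL).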

For a further data set, the target named is T2, Interstitial collagenase (Homo sapiens, UniProt P03956).
T2 sequence (P03956 whole entry): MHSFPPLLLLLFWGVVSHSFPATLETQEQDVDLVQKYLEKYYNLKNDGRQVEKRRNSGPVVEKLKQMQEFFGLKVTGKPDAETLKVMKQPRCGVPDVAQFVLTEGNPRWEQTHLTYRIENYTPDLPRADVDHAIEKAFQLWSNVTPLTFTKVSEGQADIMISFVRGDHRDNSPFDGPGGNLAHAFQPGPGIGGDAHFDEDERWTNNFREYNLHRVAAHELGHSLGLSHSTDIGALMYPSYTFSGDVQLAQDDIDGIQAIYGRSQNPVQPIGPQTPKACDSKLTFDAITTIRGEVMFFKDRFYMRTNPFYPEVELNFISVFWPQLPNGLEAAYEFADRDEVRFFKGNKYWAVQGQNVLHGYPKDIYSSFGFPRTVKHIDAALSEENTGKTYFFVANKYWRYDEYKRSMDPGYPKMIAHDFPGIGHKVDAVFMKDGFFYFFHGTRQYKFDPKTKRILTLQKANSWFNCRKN
The data set is described as follows: Inhibitory concentration against matrix metalloprotease 1.

The nature of data set [2]: Inhibition of TNF alpha converting enzyme (TACE, ADAM17).
The target in data set [3] is Matrix metalloproteinase-14 (Homo sapiens, UniProt P50281). The data set is described as follows: Inhibition of matrix metalloprotease 14.
Data set [4] deals with Macrophage metalloelastase (Homo sapiens, UniProt P39900). Briefly: Inhibition of matrix metalloprotease 12.
A further data set deals with Stromelysin-1 (Homo sapiens, UniProt P08254). The data set is described as follows: Inhibition of matrix metalloprotease 3.
Data set [5] can be described thus: Half life in rat. To be noted: in vivo. It is filed as ADME, organism-based. Summed up: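 Rat PK after IV bolus of 5mg/kg in glycerol formal. Blood drawn from the jugular vein at 5, 15, 30 min and 1, 2, 4, 6, 8, 24 h. Plasma diluted with an equal volume of water, extracted with MTBE, drug measured by LC–MS/MS. Parameters from noncompartmental analysis.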
Data set [6] is described as follows: Oral bioavailability in rat. The data set is classed as ADME, organism-based. Particulars: in vivo. Summed up:
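Oral dose given to rat as a suspension in 0.5% aqueous methylcellulose.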

In data set [7] the target is Matrix metalloproteinase-9 (Homo sapiens, UniProt P14780). The data set is described as follows: Inhibition of matrix metalloprotease 9.
Matrix metalloproteinase-9, sequence (P14780 whole entry): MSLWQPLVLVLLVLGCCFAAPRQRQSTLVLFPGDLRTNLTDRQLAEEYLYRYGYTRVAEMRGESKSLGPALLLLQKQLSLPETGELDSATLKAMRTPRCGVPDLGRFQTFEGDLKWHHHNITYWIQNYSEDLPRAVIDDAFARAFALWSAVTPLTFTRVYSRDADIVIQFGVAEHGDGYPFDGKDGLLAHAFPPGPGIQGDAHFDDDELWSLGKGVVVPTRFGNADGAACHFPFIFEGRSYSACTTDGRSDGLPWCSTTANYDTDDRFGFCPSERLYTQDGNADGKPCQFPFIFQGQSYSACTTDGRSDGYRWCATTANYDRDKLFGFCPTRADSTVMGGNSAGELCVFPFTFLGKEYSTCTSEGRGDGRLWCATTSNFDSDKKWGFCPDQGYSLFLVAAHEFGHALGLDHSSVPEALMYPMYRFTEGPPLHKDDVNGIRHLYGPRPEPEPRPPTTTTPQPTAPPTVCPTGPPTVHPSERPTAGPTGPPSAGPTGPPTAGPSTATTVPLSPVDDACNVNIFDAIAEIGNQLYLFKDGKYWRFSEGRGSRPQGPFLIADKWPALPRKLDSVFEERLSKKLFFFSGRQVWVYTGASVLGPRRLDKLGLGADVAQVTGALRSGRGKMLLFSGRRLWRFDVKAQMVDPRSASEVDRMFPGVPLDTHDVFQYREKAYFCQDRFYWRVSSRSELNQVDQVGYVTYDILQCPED

Macrophage metalloelastase, sequence (P39900 whole entry): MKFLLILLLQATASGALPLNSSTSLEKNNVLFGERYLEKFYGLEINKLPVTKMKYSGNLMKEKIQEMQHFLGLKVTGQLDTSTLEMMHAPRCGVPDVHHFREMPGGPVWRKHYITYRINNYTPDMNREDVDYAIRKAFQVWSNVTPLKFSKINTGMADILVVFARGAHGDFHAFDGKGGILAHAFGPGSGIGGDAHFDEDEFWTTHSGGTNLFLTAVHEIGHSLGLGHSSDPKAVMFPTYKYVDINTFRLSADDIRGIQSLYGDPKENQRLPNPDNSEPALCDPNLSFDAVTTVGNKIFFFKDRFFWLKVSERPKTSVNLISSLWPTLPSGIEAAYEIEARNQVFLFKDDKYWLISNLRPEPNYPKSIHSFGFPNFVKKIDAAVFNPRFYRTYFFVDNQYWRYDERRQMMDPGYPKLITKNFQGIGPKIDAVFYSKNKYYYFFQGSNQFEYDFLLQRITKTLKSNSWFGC
Stromelysin-1, sequence (P08254 whole entry): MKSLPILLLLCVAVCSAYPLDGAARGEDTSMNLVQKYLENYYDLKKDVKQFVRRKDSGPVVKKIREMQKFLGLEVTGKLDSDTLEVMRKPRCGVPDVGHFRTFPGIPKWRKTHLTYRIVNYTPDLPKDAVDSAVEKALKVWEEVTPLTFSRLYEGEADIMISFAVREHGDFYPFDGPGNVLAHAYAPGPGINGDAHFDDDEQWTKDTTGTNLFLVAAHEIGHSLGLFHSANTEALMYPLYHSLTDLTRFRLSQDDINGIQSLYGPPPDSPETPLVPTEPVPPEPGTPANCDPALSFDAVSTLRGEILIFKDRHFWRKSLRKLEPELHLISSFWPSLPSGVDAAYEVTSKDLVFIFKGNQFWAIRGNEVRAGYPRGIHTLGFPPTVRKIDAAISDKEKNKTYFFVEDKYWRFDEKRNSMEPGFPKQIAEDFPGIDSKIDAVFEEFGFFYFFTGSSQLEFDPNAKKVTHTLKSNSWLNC

Consider `O=C(NO)[C@@]1(O)COCC[C@H]1S(=O)(=O)c1ccc(OCc2cccc(Cl)c2)cc1`, for which the figures for the 50% inhibitory concentration (IC50) (against Collagenase 3; in data set [1]; at Interstitial collagenase) were 0.0024 µM, > 1 µM and 7.9 µM, respectively.

With `O=C(NO)[C@@]1(O)COCC[C@H]1S(=O)(=O)c1ccc(OCc2ccc(Cl)cc2)cc1`, the concentration for half-maximal inhibition (IC50) came to 0.00088 µM against Collagenase 3, 0.33 µM in [1] and 1.4 µM at Interstitial collagenase.

Consider `O=C(NO)[C@@]1(O)COCC[C@H]1S(=O)(=O)c1ccc(OCc2cc(Cl)ccc2Cl)cc1`, for which the IC50 amounted to 0.013 µM against Collagenase 3, 0.087 µM in data set [1] and 27 µM against Interstitial collagenase.

With `Cc1cccc(C)c1COc1ccc(S(=O)(=O)[C@@H]2CCOC[C@]2(O)C(=O)NO)cc1`, the half-maximal inhibitory concentration (IC50) on Collagenase 3 is > 0.3 µM; in data set [1] it was > 1 µM; against Interstitial collagenase it was > 30 µM.

For the compound `Cc1cccc(Oc2ccc(S(=O)(=O)[C@@H]3CCOC[C@]3(O)C(=O)NO)cc2)c1`, the figures for the IC50 (at Collagenase 3; in data set [1]; at Interstitial collagenase) were 0.0011 µM, > 1 µM and 0.27 µM, respectively.

For `O=C(NO)[C@H]1C[C@@H](O)CCN1S(=O)(=O)c1ccc(OCc2ccccc2Cl)cc1`, the 50% inhibitory concentration (IC50) on Collagenase 3 worked out at 0.012 µM; in data set [2] it was 0.036 µM.

Take `Cc1ccc(-c2ccc(S(=O)(=O)[C@@H]3CCOC[C@]3(O)C(=O)NO)cc2)cc1`: the results for the IC50 (at Collagenase 3; in data set [1]; against Interstitial collagenase) were 0.00039 µM, > 1 µM and < 0.03 µM, respectively.

`O=C(NO)[C@@]1(O)COCC[C@H]1S(=O)(=O)c1ccc(OCc2ccc(Cl)cc2Cl)cc1`: the IC50 in data set [3] was found to be 0.15 µM; in [4] it was 0.00095 µM; against Collagenase 3, 0.00095 µM; in [1] it was 0.0081 µM; at Stromelysin-1 it was 0.055 µM; against Interstitial collagenase it was 0.92 µM. The compound also had an IC50 in [7] of 0.0053 µM. For the same compound, the half-life in data set [5] is 5 h. The bioavailability in [6] was 7%.

`Cc1ccc(COc2ccc(S(=O)(=O)[C@@H]3CCOC[C@]3(O)C(=O)NO)cc2)cc1`: the IC50 on Collagenase 3 was 0.0013 µM; in [1] it was > 1 µM; at Interstitial collagenase it was 5.4 µM.

As for `O=C(NO)[C@@]1(O)COCC[C@H]1S(=O)(=O)c1ccc(OCc2ccccc2C(F)(F)F)cc1`, the IC50 is 0.028 µM against Collagenase 3, 0.22 µM in data set [1] and > 30 µM against Interstitial collagenase.

For the compound `O=C(NO)[C@@]1(O)COCC[C@H]1S(=O)(=O)c1ccc(OCc2ccccc2Cl)cc1`, the IC50 on Collagenase 3 was 0.0027 µM; in data set [1], 0.04 µM; against Interstitial collagenase it was 2.8 µM.

Consider `Cc1ccccc1COc1ccc(S(=O)(=O)[C@@H]2CCOC[C@]2(O)C(=O)NO)cc1`, for which the results for the IC50 (at Collagenase 3; in data set [1]; on Interstitial collagenase) were 0.021 µM, 0.055 µM and 12 µM, respectively.

Regarding `Cc1ccc(COc2ccc(S(=O)(=O)[C@@H]3CCOC[C@]3(O)C(=O)NO)cc2)c(C)c1`, the IC50 at Collagenase 3 came to 0.017 µM; in [1], 0.37 µM; on Interstitial collagenase, 19 µM.

In the case of `Cc1cccc(COc2ccc(S(=O)(=O)[C@@H]3CCOC[C@]3(O)C(=O)NO)cc2)c1`, the IC50 on Collagenase 3 is 0.005 µM; in data set [1], > 1 µM; at Interstitial collagenase, 22 µM.

With `Cc1ccc(Oc2ccc(S(=O)(=O)[C@@H]3CCOC[C@]3(O)C(=O)NO)cc2)cc1`, the IC50 was 0.001 µM against Collagenase 3, > 1 µM in data set [1] and 0.12 µM at Interstitial collagenase.

Consider `Cc1cccc(-c2ccc(S(=O)(=O)[C@@H]3CCOC[C@]3(O)C(=O)NO)cc2)c1`, for which the IC50 on Collagenase 3 is 0.00043 µM; in [1] it was > 1 µM; against Interstitial collagenase, < 0.03 µM.

Take `O=C(NO)[C@@]1(O)COCC[C@H]1S(=O)(=O)c1ccc(OCc2c(Cl)cccc2Cl)cc1`: the values for the IC50 (on Collagenase 3; in [1]; on Interstitial collagenase) were > 0.3 µM, > 1 µM and > 30 µM, respectively.

On to `CO[C@]1(C(=O)NO)COCC[C@H]1S(=O)(=O)c1ccc(OCc2ccc(Cl)cc2Cl)cc1`, for which the IC50 on Collagenase 3 was found to be 0.046 µM; in [1] it was 0.1 µM.

In the case of `CO[C@]1(C(=O)NO)COCC[C@H]1S(=O)(=O)c1ccc(OCc2ccccc2Cl)cc1`, the IC50 is 0.038 µM on Collagenase 3 and 0.1 µM in [1].

On to `Cc1ccccc1Oc1ccc(S(=O)(=O)[C@@H]2CCOC[C@]2(O)C(=O)NO)cc1`, for which the values for the IC50 (at Collagenase 3; in [1]; on Interstitial collagenase) were 0.0098 µM, > 1 µM and 4.7 µM, respectively.

For `O=C(NO)[C@@]1(O)COCC[C@H]1S(=O)(=O)c1ccc(OCc2cccc(Cl)c2Cl)cc1`, the values for the IC50 (against Collagenase 3; in data set [1]; at Interstitial collagenase) were 0.015 µM, 0.14 µM and 13 µM, respectively.

Regarding `Cc1ccccc1-c1ccc(S(=O)(=O)[C@@H]2CCOC[C@]2(O)C(=O)NO)cc1`, the results for the IC50 (against Collagenase 3; in data set [1]; against Interstitial collagenase) were 0.14 µM, > 1 µM and 10 µM, respectively.

Take `Cc1ccc(C)c(COc2ccc(S(=O)(=O)[C@@H]3CCOC[C@]3(O)C(=O)NO)cc2)c1`: the values for the IC50 (against Collagenase 3; in [1]; at Interstitial collagenase) were 0.3 µM, 0.026 µM and > 30 µM, respectively.

The values above are taken from ChEMBL document CHEMBL1137101, “3-Hydroxy-4-arylsulfonyltetrahydropyranyl-3-hydroxamic acids are novel inhibitors of MMP-13 and aggrecanase” (Bioorg Med Chem Lett, 2004).
